Measured values: PubChem BioAssay
The source made the active and inactive calls. Unless noted, no stated cut-off is given here; in the data, active means inhibition above about 31%; inactive means the rest.

Columns and labels:
[1] = HUVEC growth inhibition – cell-based, human, primary screen (AID 575;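 active means viability at or below 30% in both replicate assays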;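 further: 100% = median of untreated cell wells with 0.1% DMSO on each plate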); conditions: HUVEC proliferation, CellTiter-Glo luminescence, 72 h; at 10 µM; stronger effect = lower value
Procedure, shortened: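 Test system – primary HUVEC, no more than 12 passages · Dosing – one dose, 10 µM final, 0.1% DMSO · Times – 72 h treatment at 37 °C · Measured by – ATP-based CellTiter-Glo luminescent read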

[2] = H69AR cell proliferation blockers – human, duplicate replicates, primary screen (AID 580;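 active means viability at or under a set limit in both replicates, limit being median viability minus 3 SD, cut at about 48% in these data, passing the limit was not always enough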;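 further: 100% = mean luminescence of untreated wells and 0% = no signal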); conditions: H69AR lung tumor cells viability, ATP luminescence, 72 h; at 10 µM; stronger effect = lower value
[3] = MRP1 drug-resistance reversers in H69AR cells – cell-based, doxorubicin co-treatment, pilot screen (AID 601;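 active means viability loss from added drug above about 55%, and viability with drug at most 40%, in both replicates, limit read from the data, passing the limit was not always enough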); conditions: CellTiter-Glo, 72 h, at 10 µM; for differential viability (reversal): stronger effect = higher value
[4] = yeast transport mutant growth inhibition pilot in 384-well plates, post-Golgi transport modulator project (AID 636); conditions: absorbance 615 nm, about 18 h, stronger effect = higher value
[5] = growth suppression of yeast trafficking mutant, preliminary HTS, modulators of trafficking downstream of Golgi apparatus project, 1536-format plate, OD 615 nm (AID 637; in the data active means inhibition above about 30%); conditions: yeast transport mutant growth, absorbance 615 nm, 18 h; stronger effect = higher value
[6] = H69AR cells + 2 uM doxorubicin, measured here: viability with 2 uM doxorubicin, stronger effect = lower value
[7] = H69AR cells, compound alone cytotoxicity

## CCOC(=O)CC(C#N)c1cn(C)c2ccccc12 (stereo not given)
[1]
  viability: 86.6% (inactive)
[2]
  viability: 88% (inactive)
[3]; H69AR cells + 2 uM doxorubicin
  differential viability (reversal): -4.15% (inactive)
[3]; [6]
  viability: 92.2%
[3]; [7]
  viability: 88%
[4]
  inhibition: -6.58% (inactive)
[5]
  inhibition: -4.6% (inactive)

## N#Cc1c(-c2ccccc2)nc(N2CCCCCC2)[nH]c1=O
[1]
  viability: 91.5% (inactive)
[2]
  viability: 88.2% (inactive)
[3]; H69AR cells + 2 uM doxorubicin
  differential viability (reversal): -3.53% (inactive)
[3]; [6]
  viability: 91.7%
[3]; [7]
  viability: 88.2%
[4]
  inhibition: -4.8% (inactive)
[5]
  inhibition: -3.02% (inactive)

## CCOc1ccccc1C(=O)NCCCn1ccnc1
[1]
  viability: 95.3% (inactive)
[2]
  viability: 91.9% (inactive)
[3]; H69AR cells + 2 uM doxorubicin
  differential viability (reversal): 4.38% (inactive)
[3]; [6]
  viability: 87.5%
[3]; [7]
  viability: 91.9%
[4]
  inhibition: -4.42% (inactive)
[5]
  inhibition: 2.7% (inactive)

## O=C(c1ccc(S(=O)(=O)N2CCOCC2)cc1)N1CCc2ccccc2C1
[1]
  viability: 98.1% (inactive)
[2]
  viability: 91.1% (inactive)
[3]; H69AR cells + 2 uM doxorubicin
  differential viability (reversal): 2.92% (inactive)
[3]; [6]
  viability: 88.2%
[3]; [7]
  viability: 91.1%
[4]
  inhibition: -2.37% (inactive)
[5]
  inhibition: 9.37% (inactive)

## COc1ccc2c(c1)C(=O)N(c1ccccc1OC)C(=O)C2
[1]
  viability: 74.9% (inactive)
[2]
  viability: 92.8% (inactive)
[3]; H69AR cells + 2 uM doxorubicin
  differential viability (reversal): -8.61% (inactive)
[3]; [6]
  viability: 101%
[3]; [7]
  viability: 92.8%
[4]
  inhibition: -3.87% (inactive)
[5]
  inhibition: 0.32% (inactive)

## CCOCCCNC(=O)C1CCCN(S(=O)(=O)CC)C1 (stereo not given)
[1]
  viability: 115% (inactive)
[2]
  viability: 94.5% (inactive)
[3]; H69AR cells + 2 uM doxorubicin
  differential viability (reversal): -3.11% (inactive)
[3]; [6]
  viability: 97.6%
[3]; [7]
  viability: 94.5%
[4]
  inhibition: -6.53% (inactive)
[5]
  inhibition: 2.06% (inactive)

## O=C(NCCN1CCCCC1)c1ccc(=O)oc1
[1]
  viability: 101% (inactive)
[2]
  viability: 99.2% (inactive)
[3]; H69AR cells + 2 uM doxorubicin
  differential viability (reversal): 9.61% (inactive)
[3]; [6]
  viability: 89.6%
[3]; [7]
  viability: 99.2%
[4]
  inhibition: -8.03% (inactive)
[5]
  inhibition: -2.22% (inactive)

## O=C(NC1(C(F)(F)F)NC(=O)N(Cc2ccco2)C1=O)c1cccnc1 (stereo not given)
[1]
  viability: 109% (inactive)
[2]
  viability: 97.2% (inactive)
[3]; H69AR cells + 2 uM doxorubicin
  differential viability (reversal): 2.34% (inactive)
[3]; [6]
  viability: 94.8%
[3]; [7]
  viability: 97.2%
[4]
  inhibition: -7.89% (inactive)
[5]
  inhibition: 1.11% (inactive)

## O=C(Nc1ccc2c(c1)OCO2)OCc1ccccc1
[1]
  viability: 78.9% (inactive)
[2]
  viability: 106% (inactive)
[3]; H69AR cells + 2 uM doxorubicin
  differential viability (reversal): 11.4% (inactive)
[3]; [6]
  viability: 94.5%
[3]; [7]
  viability: 106%
[4]
  inhibition: -4.4% (inactive)
[5]
  inhibition: 2.22% (inactive)

## COc1ccc2c(c1)CCc1c(C(=O)N3CC4(C)CC3CC(C)(C)C4)noc1-2 (stereo not given)
[1]
  viability: 52.3% (inactive)
[2]
  viability: 75.1% (inactive)
[3]; H69AR cells + 2 uM doxorubicin
  differential viability (reversal): 0.855% (inactive)
[3]; [6]
  viability: 74.3%
[3]; [7]
  viability: 75.1%
[4]
  inhibition: -2.34% (inactive)
[5]
  inhibition: -3.02% (inactive)

## Cn1cccc1C(=O)NC(=O)CSc1nnc(C2CC2)n1-c1ccccc1
[1]
  viability: 102% (inactive)
[2]
  viability: 85.7% (inactive)
[3]; H69AR cells + 2 uM doxorubicin
  differential viability (reversal): -7.28% (inactive)
[3]; [6]
  viability: 93%
[3]; [7]
  viability: 85.7%
[4]
  inhibition: -1.17% (inactive)
[5]
  inhibition: -0.63% (inactive)

## COc1ccc(C2C3=C(OC(C)=O)c4ccccc4C3=Nc3c2c(=O)n(C)c(=O)n3C)cc1 (stereo not given)
[1]
  viability: 65.4% (inactive)
[2]
  viability: 74.1% (inactive)
[3]; H69AR cells + 2 uM doxorubicin
  differential viability (reversal): 0.425% (inactive)
[3]; [6]
  viability: 73.7%
[3]; [7]
  viability: 74.1%
[4]
  inhibition: -4% (inactive)
[5]
  inhibition: 0.79% (inactive)

## Nc1nc(SCc2nc3scc(-c4cccs4)c3c(=O)[nH]2)n[nH]1
[1]
  viability: 77.5% (inactive)
[2]
  viability: 93.4% (inactive)
[3]; H69AR cells + 2 uM doxorubicin
  differential viability (reversal): -3.9% (inactive)
[3]; [6]
  viability: 97.3%
[3]; [7]
  viability: 93.4%
[4]
  inhibition: -2.67% (inactive)
[5]
  inhibition: 0.32% (inactive)

## O=C(Nc1nnc(CCN2CCCCC2)s1)C1CCCCC1
[1]
  viability: 93.4% (inactive)
[2]
  viability: 91.9% (inactive)
[3]; H69AR cells + 2 uM doxorubicin
  differential viability (reversal): 7.11% (inactive)
[3]; [6]
  viability: 84.7%
[3]; [7]
  viability: 91.9%
[4]
  inhibition: -5.73% (inactive)
[5]
  inhibition: 4.76% (inactive)

## Cn1c(SCC(=O)Nc2cccc3ccccc23)nc(O)cc1=O
[1]
  viability: 88.3% (inactive)
[2]
  viability: 89.7% (inactive)
[3]; H69AR cells + 2 uM doxorubicin
  differential viability (reversal): -5.66% (inactive)
[3]; [6]
  viability: 95.4%
[3]; [7]
  viability: 89.7%
[4]
  inhibition: -4.67% (inactive)
[5]
  inhibition: -0.79% (inactive)

## O=C(COc1ccccc1Cl)N1CCCC1
[1]
  viability: 105% (inactive)
[2]
  viability: 91.9% (inactive)
[3]; H69AR cells + 2 uM doxorubicin
  differential viability (reversal): -0.435% (inactive)
[3]; [6]
  viability: 92.3%
[3]; [7]
  viability: 91.9%
[4]
  inhibition: 2.24% (inactive)
[5]
  inhibition: -4.6% (inactive)

## Cc1[nH]nc2c1C1(CCN(C(=O)c3ccccc3)CC1)C(C#N)=C(N)O2
[1]
  viability: 104% (inactive)
[2]
  viability: 98.7% (inactive)
[3]; H69AR cells + 2 uM doxorubicin
  differential viability (reversal): 3.04% (inactive)
[3]; [6]
  viability: 95.7%
[3]; [7]
  viability: 98.7%
[4]
  inhibition: 0.52% (inactive)
[5]
  inhibition: 6.83% (inactive)

## O=C(CN1CCOCC1)Nc1cccc(C(=O)Nc2cccc(C(F)(F)F)c2)c1
[1]
  viability: 95.5% (inactive)
[2]
  viability: 101% (inactive)
[3]; H69AR cells + 2 uM doxorubicin
  differential viability (reversal): 8.35% (inactive)
[3]; [6]
  viability: 92.4%
[3]; [7]
  viability: 101%
[4]
  inhibition: -0.26% (inactive)
[5]
  inhibition: 0% (inactive)

## N#Cc1nc(COc2ccccc2)oc1NCCN1CCOCC1
[1]
  viability: 108% (inactive)
[2]
  viability: 107% (inactive)
[3]; H69AR cells + 2 uM doxorubicin
  differential viability (reversal): 11.7% (inactive)
[3]; [6]
  viability: 95%
[3]; [7]
  viability: 107%
[4]
  inhibition: -4.68% (inactive)
[5]
  inhibition: 10.5% (inactive)

## O=C(O)C1CSC2c3ccccc3C(=O)N12 (stereo not given)
[1]
  viability: 104% (inactive)
[2]
  viability: 103% (inactive)
[3]; H69AR cells + 2 uM doxorubicin
  differential viability (reversal): 15.4% (inactive)
[3]; [6]
  viability: 87.6%
[3]; [7]
  viability: 103%
[4]
  inhibition: -1.04% (inactive)
[5]
  inhibition: 3.81% (inactive)
